The source made the active and inactive calls. The rule behind the calls is not given here.
Experiments:
Mus musculus [1] = assay: Upregulation of Chac1 mRNA expression in tumor of BALB/C nu/nu mouse xenografted with human SK-OV-3 cells at 25 mg/kg, ip administered every 2 days for 40 days by qPCR analysis; type: functional, organism-based; settings: time 40.0 day
Procedure, shortened: (§1)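 Female BALB/c nu/nu mice bearing sc U-87 MG or SKOV-3 xenografts were dosed ip at 25 mg/kg (100 μL) every 2 days, or given saline, and tumors were taken at day 40. RNA was extracted from about 20 mg of tissue. qPCR ran 40 cycles (95 °C 15 min; 94 °C 20 s; 60 °C 34 s) on a 69-gene panel. Fold change was by 2^–ΔΔCt, with ≥1.5 counted as increased.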

U-87MG ATCC [2] = assay: Induction of ferroptosis-mediated antitumor activity against human U-87 MG cells xenografted in BALB/C nu/nu mouse assessed as reduction in total glutathione level in tumor at 25 mg/kg, ip administered every 2 days for 40 days by biochemical analysis; type: functional, organism-based; settings: time 40.0 day
Procedure, shortened: (§2)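 U-87 MG or SKOV-3 sc xenografts (1 × 10^8 cells/mL) in female BALB/c nu/nu mice, 4 per group. Given 25 mg/kg ip in 100 μL every 2 days, or saline. Tumors harvested on day 40 and assayed for LPO, MDA, lactic acid, total glutathione (GSH + GSSG), ATP and Fe2+.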

Mus musculus [3] = assay: Upregulation of Htra2 mRNA expression in tumor of BALB/C nu/nu mouse xenografted with human U-87 MG cells at 25 mg/kg, ip administered every 2 days for 40 days by qPCR analysis; type: functional, organism-based; settings: time 40.0 day
Procedure, shortened: (§3)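 Female BALB/c nu/nu mice, 10 weeks old, 4 per group. Inoculated s.c. with 1 × 10^8 cells/mL of log-phase U-87 MG or SKOV-3 cells. Dosed i.p. with 100 μL at 25 mg/kg every 2 days; controls got 100 μL saline. Tumors harvested on day 40. RNA extracted from about 20 mg of tissue. qPCR panel of 69 genes, 40 cycles (94 °C 20 s, 60 °C 34 s). Analysed by 2–ΔΔCt; fold ≥1.5 taken as increased.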

SK-OV-3 [4] = assay: Antitumor activity against human SK-OV-3 cells xenografted in BALB/C nu/nu mouse assessed as reduction in CD31 expression in tumor at 25 mg/kg, ip administered every 2 days for 40 days by immunofluoresence staining based assay; type: functional, organism-based; settings: time 40.0 day
Procedure, shortened: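 Female BALB/c nu/nu mice, 10 weeks old, 4 per group. Received subcutaneous U-87 MG or SKOV-3 cells (1 × 10^8 cells/mL, harvested in log phase). Dosed ip with 100 μL at 25 mg/kg every 2 days; controls got 100 μL saline on the same schedule. Sacrificed at 40 days; tumors weighed, volume = ab²/2. Tumor sections (6 μm, paraffin) stained by immunofluorescence for Ki67 or CD31 with Alexa Fluor 488 secondary.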

Mus musculus [5] = assay: Upregulation of Slc7a11 mRNA expression in tumor of BALB/C nu/nu mouse xenografted with human SK-OV-3 cells at 25 mg/kg, ip administered every 2 days for 40 days by qPCR analysis; type: functional, organism-based; settings: time 40.0 day; procedure, shortened: as §3
Mus musculus [6] = assay: Upregulation of Ireb2 mRNA expression in tumor of BALB/C nu/nu mouse xenografted with human U-87 MG cells at 25 mg/kg, ip administered every 2 days for 40 days by qPCR analysis; type: functional, organism-based; settings: time 40.0 day; procedure, shortened: as §3
U-87MG ATCC [7] = assay: Induction of ferroptosis-mediated antitumor activity against human U-87 MG cells xenografted in BALB/C nu/nu mouse assessed as reduction in FTH1 protein expression in tumor at 25 mg/kg, ip administered every 2 days for 40 days by immunofluoresence staining based assay; type: functional, organism-based; settings: time 40.0 day
Procedure, shortened: (§4)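 Xenografts of U-87 MG or SKOV-3 (1 × 10^8 cells/mL, sc) in female BALB/c nu/nu mice, 4 per group. Treated ip at 25 mg/kg in 100 μL every 2 days versus saline, tumors collected at day 40. Paraffin sections (6 μm) were blocked at 37 °C for 30 min, then incubated with rabbit anti-GPX4 or anti-FTH1 and then Alexa Fluor 488 anti-rabbit, each for 45 min at 37 °C.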

T-cell line = assay: Cytotoxicity against human primary T-lymphocytes assessed as reduction in cell viability at 0.1 uM incubated for 48 to 72 hrs by Annexin V- APC/PI staining based flow cytometry analysis; type: toxicity; settings: time 48-72 hrs
Procedure, shortened: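 T lymphocytes negatively selected from healthy-donor PBMCs isolated by density gradient. Cultured at 1.5 × 10^6/mL with 0.1, 1.0 or 2.5 μM compound, DMSO vehicle or untreated, for 48 or 72 h. Stained with annexin V-APC and propidium iodide; early and late apoptotic fractions counted by flow cytometry.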

Mus musculus [8] = assay: Upregulation of Nfe2l2 mRNA expression in tumor of BALB/C nu/nu mouse xenografted with human U-87 MG cells at 25 mg/kg, ip administered every 2 days for 40 days by qPCR analysis; type: functional, organism-based; settings: time 40.0 day; procedure, shortened: as §3
Mus musculus [9] = assay: Upregulation of Cs mRNA expression in tumor of BALB/C nu/nu mouse xenografted with human U-87 MG cells at 25 mg/kg, ip administered every 2 days for 40 days by qPCR analysis; type: functional, organism-based; settings: time 40.0 day; procedure, shortened: as §1
SK-OV-3 [10] = assay: Induction of ferroptosis-mediated antitumor activity against human SK-OV-3 cells xenografted in BALB/C nu/nu mouse assessed as reduction in GPX4 protein expression in tumor at 25 mg/kg, ip administered every 2 days for 40 days by immunofluoresence staining based assay; type: functional, organism-based; settings: time 40.0 day; procedure, shortened: as §4
U-87MG ATCC [11] = assay: Induction of ferroptosis-mediated antitumor activity against human U-87 MG cells xenografted in BALB/C nu/nu mouse assessed as increase in […] level in tumor at 25 mg/kg, ip administered every 2 days for 40 days by biochemical analysis; type: functional, organism-based; settings: time 40.0 day; procedure, shortened: as §2
Mus musculus [12] = assay: Upregulation of Gls2 mRNA expression in tumor of BALB/C nu/nu mouse xenografted with human U-87 MG cells at 25 mg/kg, ip administered every 2 days for 40 days by qPCR analysis; type: functional, organism-based; settings: time 40.0 day; procedure, shortened: as §3
Mus musculus [13] = assay: Upregulation of Akr1c1 mRNA expression in tumor of BALB/C nu/nu mouse xenografted with human U-87 MG cells at 25 mg/kg, ip administered every 2 days for 40 days by qPCR analysis; type: functional, organism-based; settings: time 40.0 day; procedure, shortened: as §1
Mus musculus [14] = assay: Upregulation of Gpx4 mRNA expression in tumor of BALB/C nu/nu mouse xenografted with human SK-OV-3 cells at 25 mg/kg, ip administered every 2 days for 40 days by qPCR analysis; type: functional, organism-based; settings: time 40.0 day; procedure, shortened: as §3
Mus musculus [15] = assay: Upregulation of Cbs mRNA expression in tumor of BALB/C nu/nu mouse xenografted with human SK-OV-3 cells at 25 mg/kg, ip administered every 2 days for 40 days by qPCR analysis; type: functional, organism-based; settings: time 40.0 day; procedure, shortened: as §1
Mus musculus [16] = assay: Upregulation of TFRC mRNA expression in tumor of BALB/C nu/nu mouse xenografted with human SK-OV-3 cells at 25 mg/kg, ip administered every 2 days for 40 days by qPCR analysis; type: functional, organism-based; settings: time 40.0 day; procedure, shortened: as §3
Mus musculus [17] = assay: Upregulation of Ttc35 mRNA expression in tumor of BALB/C nu/nu mouse xenografted with human SK-OV-3 cells at 25 mg/kg, ip administered every 2 days for 40 days by qPCR analysis; type: functional, organism-based; settings: time 40.0 day; procedure, shortened: as §3

## COc1cc(C(=O)c2cn(-c3ncccn3)cc2-c2ccco2)cc(OC)c1OC
Mus musculus [1]
  Activity: Active
U-87MG ATCC [2]
  Activity: Active
Mus musculus [3]
  Activity: Active
SK-OV-3 [4]
  Activity: Active
Mus musculus [5]
  Activity: Active
Mus musculus [6]
  Activity: Active
U-87MG ATCC [7]
  Activity: Active
T-cell line
  Activity: Non-Toxic
Mus musculus [8]
  Activity: Active
Mus musculus [9]
  Activity: Active
SK-OV-3 [10]
  Activity: Active
U-87MG ATCC [11]
  Activity: Active
Mus musculus [12]
  Activity: Active
Mus musculus [13]
  Activity: Active
Mus musculus [14]
  Activity: Active
Mus musculus [15]
  Activity: Active
Mus musculus [16]
  Activity: Active
Mus musculus [17]
  Activity: Active

Source: ChEMBL document CHEMBL5236592, “Induction of Ferroptosis in Glioblastoma and Ovarian Cancers by a New Pyrrole Tubulin Assembly Inhibitor” (J Med Chem, 2022)
